# According to ChEMBL document CHEMBL1156498, “4-Hydroxynonenal, an endogenous aldehyde, causes pain and neurogenic inflammation through activation of the irritant receptor TRPA1” (Proc Natl Acad Sci U S A, 2007):
# Activity calls are given as the source filed them. The rule behind the calls is not given here.
# Tests used:
# Mus musculus [1] = species on record: Mus musculus; test: Inhibition of capsaicin-induction of paw lifting in Swiss mouse; type: functional, organism-based
# In short: (§1)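 Mouse nocifensive test: intraplantar capsaicin (0.1 nmol/20 μl, in 4% DMSO) or HNE (120 nmol/20 μl, in saline), with camphor, gentamycin or capsazepine co-injected intraplantar. Licking/lifting time recorded for 5 min; vehicle controls. Mean ± SEM; ANOVA with Bonferroni.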
# Rattus norvegicus [2] = species on record: Rattus norvegicus; test: Reduction of capsaocin-induction of allodynia in rat
# [3] = biological target: Transient receptor potential cation channel subfamily A member 1 (Rattus norvegicus) (UniProt Q6RI86); test: Activity at TRPA1 channel in rat dorsal root ganglion neurons assessed as attenuation of capsaicin-induced intracellular calcium; type: tissue-based
# In short: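 Cultured rat DRG neurons, Fura2/AM calcium imaging. Capsaicin (0.1 μM)-evoked [Ca2+]i responses measured in the presence of TRPA1 antagonists.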
# Mus musculus [4] = species on record: Mus musculus; test: Attenuation of capsaicin-induction of paw lifting in Swiss mouse; type: functional, organism-based; in short: as §1
# [5] = biological target: Transient receptor potential cation channel subfamily A member 1 (Homo sapiens) (UniProt O75762); test: Reversal of activation of human TRPA1 channel expressed in xenopus oocytes by two electrode voltage-clamp technique in presence of ruthenium red; type: cell-based; conditions: Oocyte
# In short: (§2)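 Two-electrode voltage clamp at +70 mV holding potential on Xenopus oocytes expressing human TRPA1, with voltage ramps for current–voltage relationships. Agonist challenge followed by ruthenium red (10 μM) block; 2-aminoethyl diphenylborinate (200 μM) used as reference agonist.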
# Rattus norvegicus [6] = species on record: Rattus norvegicus; test: Reversal of induction of allodynia in rat in presence of camphor
# Mus musculus [7] = test: Induction of paw licking in intraplantarly dosed Swiss mouse at 120 nmol/paw; type: functional, organism-based
# In short: (§3)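 Male Swiss mice injected intraplantar with HNE 120 nmol in 20 μl 0.9% saline. Time spent licking and lifting the injected paw recorded for 5 min immediately after injection; vehicle controls.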
# Mus musculus [8] = test: Induction of paw licking in intraplantarly dosed TRPA1-deficient Swiss mouse at 120 nmol/paw; type: functional, organism-based
# In short: (§4)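 Male TRPA1-deficient mice and wild-type littermates (about 30 g) injected intraplantar with HNE 120 nmol in 20 μl 0.9% saline. Total licking/lifting time recorded for 5 min, scored blind to genotype. n = 6 per group; single-factor ANOVA.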
# [9] = biological target: Transient receptor potential cation channel subfamily A member 1 (Rattus norvegicus) (UniProt Q6RI86); test: Activation of TRPA1 channel in rat dorsal root ganglion neurons assessed as increase in intracellular calcium level at 300 uM; type: tissue-based
# In short: (§5)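 Cultured rat dorsal root ganglion neurons loaded with Fura2/AM. HNE bath-applied across 30–500 μM. Ratiometric calcium imaging of the rise in [Ca2+]i, with capsaicin response recorded. Dose–response curve built from n ≥ 22 cells; mean ± SEM.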
# Mus musculus [10] = test: Induction of paw lifting in TRPA1-deficient intraplantarly dosed Swiss mouse at 120 nmol/paw; type: functional, organism-based; in short: as §4
# Mus musculus [11] = test: Induction of paw lifting in intraplantarly dosed Swiss mouse at 120 nmol/paw; type: functional, organism-based; in short: as §3
# Spinal cord [12] = test: Induction of neurogenic inflammation in rat dorsal spinal cord assessed as substance P release for 20 mins; type: functional, tissue-based
# In short: (§6)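 Rat lumbar dorsal spinal cord or esophagus slices (≈0.4 mm), stabilized 60 min in Krebs' solution at 37°C. Agonist superfused 20 min (HNE 50 or 100 μM). Fractions collected every 10 min into ethanoic acid (final 2 N), freeze-dried, and assayed for SP- or CGRP-like immunoreactivity (fmol/g/20 min). Controls: capsaicin desensitization (10 μM, 20 min) or 2 mM EGTA. n ≥ 4 slices; mean ± SEM.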
# Esophagus [13] = test: Induction of neurogenic inflammation in rat esophagus assessed as CGRP peptide release for 20 mins; type: functional, tissue-based; in short: as §6
# [14] = biological target: Transient receptor potential cation channel subfamily A member 1 (Rattus norvegicus) (UniProt Q6RI86); test: Reversal of activation of TRPA1 channel in rat dorsal root ganglion neurons at 100 uM by calcium imaging in presence of gentamycin; type: tissue-based
# In short: (§7)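 Cultured rat DRG neurons, Fura2/AM ratiometric calcium imaging. HNE 100 μM-evoked [Ca2+]i rise measured with ruthenium red (1 μM), (+) camphor (1 mM), gentamycin (100 μM) or capsazepine (10 μM), each versus vehicle. n ≥ 22 cells; mean ± SEM; Bonferroni test.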
# [15] = biological target: Transient receptor potential cation channel subfamily A member 1 (Rattus norvegicus) (UniProt Q6RI86); test: Reversal of activation of TRPA1 channel in rat dorsal root ganglion neurons at 100 uM by calcium imaging in presence of camphor; type: tissue-based; in short: as §7
# Mus musculus [16] = species on record: Mus musculus; test: Reversal of induction of paw lifting in Swiss mouse at 15 to 240 nmol/paw in presence gentamycin; type: functional, organism-based; in short: as §1
# Rattus norvegicus [17] = species on record: Rattus norvegicus; test: Reversal of induction of allodynia in rat in presence of capsazepine
# Spinal cord [18] = test: Induction of neurogenic inflammation in rat dorsal spinal cord assessed as CGRP peptide release for 20 mins; type: functional, tissue-based; in short: as §6
# Mus musculus [19] = species on record: Mus musculus; test: Induction of paw lifting in Swiss mouse; type: functional, organism-based
# In short: (§8)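 Male Swiss mice injected intraplantar with HNE at 15–240 nmol in 20 μl saline, then placed in a chamber. Total time licking and lifting the injected paw recorded for 5 min.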
# [20] = biological target: T1, Transient receptor potential cation channel subfamily A member 1 (Rattus norvegicus, UniProt Q6RI86); test: Agonist activity at rat TRPA1 channel expressed in tetracycline induced HEK293 cells assessed as increase in intracellular calcium; type: functional, cell-based
# In short: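 Stable HEK293 FLPTREX line carrying HA-tagged rat TRPA1 under a tetracycline-inducible promoter. Expression induced with 0.1 μg/ml tetracycline 16 h before the assay. Fura2/AM [Ca2+]i read on a multiwell fluorescence plate reader, 30,000 cells per well, 10–100 μM, n = 4 wells per concentration, EC50 derived.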
# Rattus norvegicus [21] = test: Increase in plasma extravasation in intraplantar dosed rat hind paw; type: functional, organism-based
# In short: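 Male Sprague–Dawley rats (250 g) given Evans Blue (30 mg/kg) into the tail vein 1 min before intraplantar HNE (60–150 nmol in 30 μl) or vehicle. Killed by exsanguination at 30 min; paw skin dye extracted in formamide 48 h at room temperature in the dark and read at 620 nm, expressed as ng/g wet tissue. SR140333 (1.6 μmol/kg i.v.) given 15 min before. n ≥ 4.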
# Rattus norvegicus [22] = species on record: Rattus norvegicus; test: Induction of allodynia in rat
# [23] = biological target: T1, Transient receptor potential cation channel subfamily A member 1; test: Activation of TRPA1 channel in rat dorsal root ganglion neurons assessed as increase in intracellular calcium level; type: tissue-based
# In short: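 Rat DRG neurons in culture, loaded with Fura2/AM and read by ratiometric calcium imaging. Agonist applied in the bath at 30–500 μM, with a concentration-response used to derive the EC50. n ≥ 22 cells.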
# Mus musculus [24] = species on record: Mus musculus; test: Induction of paw licking in Swiss mouse; type: functional, organism-based; in short: as §8
# [25] = biological target: Transient receptor potential cation channel subfamily A member 1 (Rattus norvegicus) (UniProt Q6RI86); test: Agonist activity at rat TRPA1 channel expressed in HEK293 cells assessed as increase in intracellular calcium; type: functional, cell-based
# In short: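 Stable Flp-In HEK293 line expressing C-terminally HA11-tagged rat TRPA1 under a tetracycline-inducible promoter, induced with 0.1 μg/ml tetracycline 16 h before testing. Uninduced and vector-control cells also tested. Fura2/AM [Ca2+]i read in a fluorescence plate reader, 30,000 cells per well, n = 4 wells per concentration. Concentration–response used to derive EC50.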
# [26] = biological target: Transient receptor potential cation channel subfamily A member 1 (Homo sapiens) (UniProt O75762); test: Agonist activity at human TRPA1 channel expressed in xenopus oocytes assessed as membrane currents by two electrode voltage-clamp technique; type: functional, cell-based; conditions: Oocyte; in short: as §2
# [27] = biological target: Transient receptor potential cation channel subfamily A member 1 (Rattus norvegicus) (UniProt Q6RI86); test: Reversal of activation of TRPA1 channel in rat dorsal root ganglion neurons at 100 uM by calcium imaging in presence of capsazepine; type: tissue-based; in short: as §7
# [28] = biological target: Transient receptor potential cation channel subfamily A member 1 (Rattus norvegicus) (UniProt Q6RI86); test: Activation of TRPA1 channel in rat dorsal root ganglion neurons assessed as increase in intracellular calcium level at 50 uM; type: tissue-based; in short: as §5
# [29] = biological target: Transient receptor potential cation channel subfamily A member 1 (Rattus norvegicus) (UniProt Q6RI86); test: Reversal of activation of TRPA1 channel in rat dorsal root ganglion neurons at 100 uM by calcium imaging in presence of ruthenium red; type: tissue-based; in short: as §7
# Rattus norvegicus [30] = species on record: Rattus norvegicus; test: Reversal of induction of allodynia in rat in presence of gentamycin
# Esophagus [31] = test: Induction of neurogenic inflammation in rat esophagus assessed as substance P release for 20 mins; type: functional, tissue-based; in short: as §6
# Esophagus [32] = test: Induction of neurogenic inflammation in rat esophagus assessed as CGRP release per 20 mins at 50 uM in calcium free medium; type: functional
# In short: (§9)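 Rat dorsal spinal cord or esophagus slices superfused in Krebs' solution at 37°C, with extracellular Ca2+ chelated by 2 mM EGTA added to the bath. Fractions collected every 10 min into ethanoic acid (final 2 N), freeze-dried, and assayed for SP or CGRP immunoreactivity. Results in fmol/g/20 min, at least four experiments.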
# Esophagus [33] = test: Induction of neurogenic inflammation in rat esophagus assessed as substance P release per 20 mins at 50 uM; type: functional
# In short: (§10)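 Rat lumbar dorsal spinal cord or esophagus slices (~0.4 mm), stabilized 60 min in Krebs' solution at 37°C, then superfused. Fractions collected at 10-min intervals into ethanoic acid (final 2 N), freeze-dried, reconstituted, and assayed for SP or CGRP immunoreactivity. Results in fmol/g/20 min, at least four experiments.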
# Spinal cord [34] = test: Induction of neurogenic inflammation in rat dorsal spinal cord assessed as CGRP release per 20 mins at 10 uM in calcium free medium; type: functional; in short: as §9
# Esophagus [35] = test: Induction of neurogenic inflammation in capsaicin desensitized rat esophagus assessed as substance P release per 20 mins at 50 uM; type: functional
# In short: (§11)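 Rat lumbar dorsal spinal cord or esophagus slices (~0.4 mm), superfused in Krebs' solution at 37°C after 60 min stabilization. Tissue desensitized beforehand with 10 μM capsaicin for 20 min. Fractions collected at 10-min intervals into ethanoic acid (final 2 N), freeze-dried, and assayed for SP or CGRP immunoreactivity. Results in fmol/g/20 min, at least four experiments.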
# Spinal cord [36] = test: Induction of neurogenic inflammation in rat dorsal spinal cord assessed as substance P release per 20 mins at 10 uM in calcium free medium; type: functional; in short: as §9
# Esophagus [37] = test: Induction of neurogenic inflammation in rat esophagus assessed as CGRP release per 20 mins at 50 uM; type: functional; in short: as §10
# Spinal cord [38] = test: Induction of neurogenic inflammation in rat dorsal spinal cord assessed as CGRP peptide release per 20 mins at 10 uM; type: functional; in short: as §10
# Spinal cord [39] = test: Induction of neurogenic inflammation in capsaicin desensitized rat dorsal spinal cord assessed as substance P release per 20 mins at 10 uM; type: functional; in short: as §11
# Esophagus [40] = test: Induction of neurogenic inflammation in rat esophagus assessed as substance P release per 20 mins at 50 uM in calcium free medium; type: functional; in short: as §9
# Spinal cord [41] = test: Induction of neurogenic inflammation in rat dorsal spinal cord assessed as substance P release per 20 mins at 10 uM; type: functional; in short: as §10
# Esophagus [42] = test: Induction of neurogenic inflammation in capsaicin desensitized rat esophagus assessed as CGRP release per 20 mins at 50 uM; type: functional; in short: as §11
# Spinal cord [43] = test: Induction of neurogenic inflammation in capsaicin desensitized rat dorsal spinal cord assessed as CGRP peptide release per 20 mins at 10 uM; type: functional; in short: as §11
# Sequence of Transient receptor potential cation channel subfamily A member 1 (Rattus norvegicus) (Q6RI86 whole entry): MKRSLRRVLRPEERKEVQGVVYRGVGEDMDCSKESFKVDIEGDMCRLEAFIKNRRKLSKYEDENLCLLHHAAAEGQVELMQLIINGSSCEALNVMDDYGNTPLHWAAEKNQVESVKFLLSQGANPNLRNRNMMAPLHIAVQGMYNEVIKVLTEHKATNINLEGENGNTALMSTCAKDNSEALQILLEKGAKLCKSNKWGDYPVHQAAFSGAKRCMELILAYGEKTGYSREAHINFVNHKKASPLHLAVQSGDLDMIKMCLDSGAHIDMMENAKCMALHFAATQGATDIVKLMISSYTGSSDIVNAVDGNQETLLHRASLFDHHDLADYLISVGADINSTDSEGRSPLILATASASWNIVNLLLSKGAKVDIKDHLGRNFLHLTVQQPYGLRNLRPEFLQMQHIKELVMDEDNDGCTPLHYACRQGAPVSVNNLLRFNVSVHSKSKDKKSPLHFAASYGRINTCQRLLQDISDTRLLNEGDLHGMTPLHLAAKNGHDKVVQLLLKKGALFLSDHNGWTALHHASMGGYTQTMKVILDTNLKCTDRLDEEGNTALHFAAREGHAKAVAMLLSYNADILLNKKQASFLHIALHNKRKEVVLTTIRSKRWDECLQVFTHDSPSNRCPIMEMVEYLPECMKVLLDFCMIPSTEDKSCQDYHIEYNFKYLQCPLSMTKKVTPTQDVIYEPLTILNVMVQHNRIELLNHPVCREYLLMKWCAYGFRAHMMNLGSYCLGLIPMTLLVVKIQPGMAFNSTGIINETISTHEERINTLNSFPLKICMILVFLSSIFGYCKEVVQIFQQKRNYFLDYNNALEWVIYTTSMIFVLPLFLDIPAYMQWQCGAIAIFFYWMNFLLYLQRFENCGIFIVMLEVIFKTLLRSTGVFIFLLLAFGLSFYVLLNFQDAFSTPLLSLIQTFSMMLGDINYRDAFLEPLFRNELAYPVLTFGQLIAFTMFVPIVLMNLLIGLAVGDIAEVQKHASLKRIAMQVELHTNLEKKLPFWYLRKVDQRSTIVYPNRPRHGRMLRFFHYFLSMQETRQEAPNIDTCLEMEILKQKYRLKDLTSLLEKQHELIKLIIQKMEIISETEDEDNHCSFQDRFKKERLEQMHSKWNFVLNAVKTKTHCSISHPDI
# Sequence of Transient receptor potential cation channel subfamily A member 1 (Homo sapiens) (O75762 whole entry): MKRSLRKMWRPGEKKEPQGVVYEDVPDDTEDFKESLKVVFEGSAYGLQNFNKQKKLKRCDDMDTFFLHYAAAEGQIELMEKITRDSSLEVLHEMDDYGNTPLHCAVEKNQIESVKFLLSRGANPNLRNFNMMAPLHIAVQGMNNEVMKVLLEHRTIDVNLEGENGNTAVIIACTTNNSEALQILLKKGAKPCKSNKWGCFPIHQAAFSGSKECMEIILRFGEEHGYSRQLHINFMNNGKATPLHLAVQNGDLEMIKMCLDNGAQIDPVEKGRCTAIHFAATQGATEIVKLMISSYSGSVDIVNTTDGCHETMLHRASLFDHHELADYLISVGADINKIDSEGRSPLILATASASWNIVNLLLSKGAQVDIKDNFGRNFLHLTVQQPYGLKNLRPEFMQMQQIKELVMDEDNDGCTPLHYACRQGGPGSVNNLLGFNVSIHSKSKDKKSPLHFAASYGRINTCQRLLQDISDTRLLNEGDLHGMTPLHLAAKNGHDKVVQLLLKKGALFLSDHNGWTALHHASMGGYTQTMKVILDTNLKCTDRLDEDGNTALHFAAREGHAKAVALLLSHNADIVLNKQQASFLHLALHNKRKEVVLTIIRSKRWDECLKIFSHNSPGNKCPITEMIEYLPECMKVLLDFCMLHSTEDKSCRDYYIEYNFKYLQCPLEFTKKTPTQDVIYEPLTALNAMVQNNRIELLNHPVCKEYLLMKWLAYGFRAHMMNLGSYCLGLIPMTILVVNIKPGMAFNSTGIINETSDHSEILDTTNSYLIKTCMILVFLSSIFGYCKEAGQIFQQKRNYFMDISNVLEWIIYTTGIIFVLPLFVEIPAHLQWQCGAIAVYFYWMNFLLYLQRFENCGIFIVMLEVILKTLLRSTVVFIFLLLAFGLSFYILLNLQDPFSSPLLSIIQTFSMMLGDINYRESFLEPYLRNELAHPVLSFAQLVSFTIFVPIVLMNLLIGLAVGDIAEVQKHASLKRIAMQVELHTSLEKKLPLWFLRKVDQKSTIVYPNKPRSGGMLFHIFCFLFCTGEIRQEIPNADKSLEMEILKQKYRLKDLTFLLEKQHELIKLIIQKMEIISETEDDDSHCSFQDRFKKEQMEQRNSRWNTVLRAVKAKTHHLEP
# T1 sequence (Q6RI86 whole entry): as the sequence (Q6RI86 whole entry) above
compound,measurement,setting,value
CC12CCC(CC1=O)C2(C)C (stereo not drawn),Activity,Mus musculus [1],Active
Oc1cc2c(cc1O)CN(C(=S)NCCc1ccc(Cl)cc1)CCC2,Activity,Rattus norvegicus [2],Active
same,Activity,[3],Active
same,Activity,Mus musculus [4],Active
CCCCCC(O)/C=C/C=O (stereo not drawn) [4-HYDROXYNON-2-ENAL],Activity,[5],Active
same,Activity,Rattus norvegicus [6],inactive
same,Activity,Mus musculus [7],Active
same,Activity,Mus musculus [8],inactive
same,Activity,[9],Active
same,Activity,Mus musculus [10],inactive
same,Activity,Mus musculus [11],Active
same,Activity,Spinal cord [12],Active
same,Activity,Esophagus [13],Active
same,Activity,[14],inactive
same,Activity,[15],inactive
same,Activity,Mus musculus [16],inactive
same,Activity,Rattus norvegicus [17],Active
same,Activity,Spinal cord [18],Active
same,Activity,Mus musculus [19],Dose-dependent effect
same,EC50,[20],27 µM
same,Activity,Rattus norvegicus [21],Dose-dependent effect
same,Activity,Rattus norvegicus [22],Dose-dependent effect
same,EC50,[23],77 µM
same,Activity,Mus musculus [24],Dose-dependent effect
same,Activity,[25],inactive
same,Activity,[26],Active
same,Activity,[27],Active
same,Activity,[28],Active
same,Activity,[29],inactive
same,Activity,Rattus norvegicus [30],inactive
same,Activity,Esophagus [31],Active
O=C/C=C/c1ccccc1 [CINNAMALDEHYDE],Activity,Esophagus [32],19.2 fmol/g
same,Activity,Esophagus [33],31.5 fmol/g
same,Activity,Spinal cord [34],118.5 fmol/g
same,Activity,Esophagus [35],5.8 fmol/g
same,Activity,Spinal cord [36],34.5 fmol/g
same,Activity,Esophagus [37],93.2 fmol/g
same,Activity,Spinal cord [38],720.4 fmol/g
same,Activity,Spinal cord [39],23.7 fmol/g
same,Activity,Esophagus [40],6.3 fmol/g
same,Activity,Spinal cord [41],160.5 fmol/g
same,Activity,Esophagus [42],17.8 fmol/g
same,Activity,Spinal cord [43],63.8 fmol/g
